In ChEMBL document CHEMBL1133718, “Structure-activity relationships and binding mode of styrylquinolines as potent inhibitors of HIV-1 integrase and replication of HIV-1 in cell culture” (J Med Chem, 2000):

Experiments:
[1] = biological target: T1, Human immunodeficiency virus type 1 integrase (Human immunodeficiency virus 1, UniProt Q7ZJM1); assay: Inhibitory activity against HIV-1 Integrase in 3'-end- processing
In short: (§1)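 3'-processing: 0.5 pmol U5A/U5B annealed duplex with 1 pmol purified recombinant full-length HIV-1 IN in 20 mM Tris pH 7.2, 30 mM NaCl, 10% glycerol, 10 mM DTT, 0.01% NP40, plus 10 mM MnCl2.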

[2] = test system: Human immunodeficiency virus 1; assay: Inhibitory effect upon disintegration catalyzed by the (50-212) deletion mutant; assay type: functional
In short: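 Disintegration reaction run with 0.5 pmol D38U3 substrate and 2 pmol of the His-tagged F185K soluble HIV-1 integrase core domain (residues 50-212), expressed and purified recombinantly. Potency is reported as IC50.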

[3] = Toxic concentration, estimated by MTT transformation assay; assay type: ADME, organism-based, Human immunodeficiency virus 1; details: CEM cells; read-out: TC50 (the source's name)
In short: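 Cell viability by MTT: MTT solution (7.5 mg/mL, in phosphate buffer) added to infected, drug-treated CEM wells. Incubation 4 h at 37 °C under CO2, formazan dissolved in 10% SDS/10 mM HCl, absorbance read at 570 nm.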

[4] = biological target: T1, Human immunodeficiency virus type 1 integrase; assay: Inhibitory activity against HIV-1 Integrase in strand transfer (integration)
[5] = test system: Human immunodeficiency virus 1; assay: Antiviral activities against HIV-1 replication in CEM cells and its ability to lower the viral charge supernatants was reported; NR is not reached; assay type: functional, organism-based; details: CCRF-CEM
In short: (§2)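 CEM cells infected with cell-free HIV-1 ([…] clone, produced by transfecting P4 cells), in triplicate; virus removed 2 h post-infection, then DMSO-dissolved drug added in fresh medium at increasing concentrations. 72 h supernatants infected HeLa-CD4-βGal (P4) reporter cells for 24 h; lysates incubated with CPRG, absorbance at 570 nm. Some cases used p24 antigen ELISA.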

[6] = test system: Human immunodeficiency virus 1; assay: Antiviral activities against HIV-1 replication in CEM cells and its ability to lower the viral charge supernatants was reported; assay type: functional, organism-based; details: Human immunodeficiency virus 1, CCRF-CEM; in short: as §2
[7] = biological target: T1, Human immunodeficiency virus type 1 integrase; assay: Inhibitory activity against HIV-1 Integrase in 3'-end- processing with purified recombinant enzyme
[8] = biological target: T1, Human immunodeficiency virus type 1 integrase; assay: Inhibitory activity against HIV-1 Integrase in strand transfer (integration) with purified recombinant enzyme
[9] = biological target: T1, Human immunodeficiency virus type 1 integrase; assay: Inhibitory activity against Integrase in 3'-end- processing; in short: as §1
[10] = biological target: T1, Human immunodeficiency virus type 1 integrase; assay: Inhibitory activity against Integrase in strand transfer (integration)

T1 sequence (Q7ZJM1 whole entry): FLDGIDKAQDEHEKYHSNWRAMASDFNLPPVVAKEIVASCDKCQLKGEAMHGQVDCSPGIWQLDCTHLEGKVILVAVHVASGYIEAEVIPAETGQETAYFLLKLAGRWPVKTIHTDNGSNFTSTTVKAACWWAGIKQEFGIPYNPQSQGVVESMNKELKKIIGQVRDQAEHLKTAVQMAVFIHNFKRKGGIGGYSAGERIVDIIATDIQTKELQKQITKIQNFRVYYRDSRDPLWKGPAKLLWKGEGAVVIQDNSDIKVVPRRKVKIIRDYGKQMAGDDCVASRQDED

Row | SMILES | IC50 [6] [µM] | IC50 [9] [µM] | IC50 [10] [µM] | IC50 [1] [µM] | IC50 [2] [µM] | CC50 [3] [µM] | IC50 [4] [µM] | NR [5] | IC50 [7] [µM] | IC50 [8] [µM]
1 | O=C(O)c1ccc2ccc(/C=C/c3ccccc3)nc2c1O | – | – | – | 5.3 | 3.4 | 31 | 2.1 | Not reached | – | –
2 | O=C(O)c1ccc2ccc(/C=C/c3cc(Br)c(O)c(Br)c3)nc2c1O | – | – | – | 1.3 | – | – | 1.2 | – | – | –
3 | CC(=O)Nc1ccc(/C=C/c2ccc3ccc(C(=O)O)c(O)c3n2)cc1 | – | – | – | 1.4 | 1.7 | 47 | 1.2 | Not reached | – | –
4 | O=C(O)c1ccc2ccc(/C=C/c3ccsc3)nc2c1O | – | – | – | 3.4 | 0.8 | 85 | 3 | Not reached | – | –
5 | O=C(O)c1ccc2ccc(/C=C/c3ccco3)nc2c1O | > 100 | – | – | – | 1.4 | > 100 | – | – | 1.9 | 5.1
6 | Oc1ccc(/C=C/c2ccc3c(Cl)cc(Cl)c(O)c3n2)cc1O | – | > 100 | > 100 | – | – | 17 | – | Not reached | – | –
7 | O=C(O)c1ccc2ccc(/C=C/c3cccnc3)nc2c1O | > 100 | – | – | 4.1 | 5.1 | > 100 | 11 | – | – | –
8 | COc1cc(/C=C/c2ccc3ccc(C(=O)O)c(O)c3n2)cc(OC)c1O | 9 | – | – | 4.9 | – | > 100 | 4.5 | – | – | –
9 | Cc1ccc2ccc(C(=O)O)c(O)c2n1 | > 100 | – | – | – | – | > 100 | > 100 | – | – | –
10 | Nc1ccc(/C=C/c2ccc3ccc(C(=O)O)c(O)c3n2)cc1 | 50 | – | – | 3.5 | 12 | 100 | 2.2 | – | – | –
11 | COc1cc(/C=C/c2ccc3ccc(C(=O)O)c(O)c3n2)cc(O)c1O | 12 | 0.7 | 1.7 | – | – | > 100 | – | – | – | –
12 | O=C(O)c1ccc2ccc(/C=C/c3ccc([N+](=O)[O-])cc3)nc2c1O | – | – | – | 1.2 | 2.2 | 43 | 1.7 | Not reached | – | –
13 | O=C(O)c1ccc2ccc(CCc3ccc(O)c(O)c3)nc2c1O | – | 2.3 | 1.5 | – | – | 61 | – | Not reached | – | –

More lines, main results first:

Row | IC50 [6] [µM] | IC50 [9] [µM] | IC50 [10] [µM] | SMILES | IC50 [1] [µM] | IC50 [2] [µM] | CC50 [3] [µM] | IC50 [4] [µM] | NR [5] | IC50 [7] [µM] | IC50 [8] [µM]
14 | 1.3 | – | – | O=C(O)c1ccc2ccc(/C=C/c3ccc(O)c(O)c3)nc2c1O | – | – | > 100 | – | – | – | –
15 | 95 | – | – | O=C(O)c1ccc2ccc(/C=C/c3ccc(O)cc3)nc2c1O | 1.6 | – | > 100 | 1.6 | – | – | –
16 | > 100 | 3.2 | 3.2 | O=C(O)c1ccc2ccc(/C=C/c3cc(O)cc(O)c3)nc2c1O | – | – | > 100 | – | – | – | –
17 | 1.2 | – | – | O=C(O)c1ccc2ccc(/C=C/c3cc(O)c(O)c(O)c3)nc2c1O | – | – | 10 | – | – | – | –
18 | – | > 100 | > 100 | COC(=O)c1ccc2ccc(/C=C/c3ccc(O)c(O)c3)nc2c1O | – | – | 9.2 | – | Not reached | – | –
19 | 54 | – | – | COc1ccc(/C=C/c2ccc3ccc(C(=O)O)c(O)c3n2)cc1O | 0.9 | – | 95 | 3.3 | – | – | –
20 | 3 | – | – | COc1cc(/C=C/c2ccc3ccc(C(=O)O)c(O)c3n2)ccc1O | 2.8 | – | 95 | 3.7 | – | – | –
21 | 80 | – | – | O=C(O)c1ccc2ccc(/C=C/c3ccc(O)cc3O)nc2c1O | – | – | > 100 | – | – | – | –
22 | 6.8 | 4 | 4.9 | O=C(O)c1ccc2ccc(/C=C/c3cc(O)c(O)c(I)c3)nc2c1O | – | – | > 100 | – | – | – | –
